Assay outcomes from PubChem.
Most compounds without a hit are left out; they make up all but 1.8% or so of the library.
CRFBP-R2 block: antagonists of CRF-BP/CRF-R2 complex, primary screen, cell-based, HEK293, calcium dye fluorescence, uHTS; CRF-induced calcium fluorescence; inhibition, % at 11.8 µM; 0.59% of 350,000 active; AID 588475, 2011;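 active = inhibition of the ligand-induced calcium signal above about 50% at the single tested concentration, limit read from the data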
Jurkat NFkB inh: inhibitors of induced NF-kB luciferase reporter, primary screen, TCR NF-kB activation inhibitor project, cell-based, luminescence, uHTS. Jurkat, PMA/ionomycin-induced NF-kB luciferase reporter. inhibition, % at 4 µM. 0.53% of 330,000 active. AID 435003, 2010; in the data active = inhibition above about 50%
697 NFkB inh: inhibitors of PMA/ionomycin-induced NF-kB reporter, 697 cells, primary screen, B-cell NF-kB inhibitor project, cell-based, luminescence, uHTS; inhibition, % at 4 µM; AID 435022, 2010; 697 B-cell NF-kB luciferase reporter, 16 h; 0.33% of 330,000 active; in the data active = inhibition above about 35%
UPR XBP1 act: activators of adaptive XBP1 UPR arm, primary screen, cell-based, CHO-XBP1 luciferase reporter, luminescence, uHTS; IRE1-XBP1 UPR activation; percent of tunicamycin response, DMSO as zero; activation, % at 20 µM; 0.33% of 330,000 active;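 active = versus positive control, 20 µM dose yields 30% or more activation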;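 also: 100% = tunicamycin at 10 µg/mL and 0% = DMSO only wells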
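assay system = CHO-XBP1 luciferase reporter cells | amount = 1000 cells/well | buffer or medium = F12 plus 10% FBS | compound dosing = single point, 20 µM final compound, 1% DMSO | incubation = 16-18 h cell attachment at 37 °C, then 6 h compound exposure | detection = Steady-Glo luminescence read | controls = tunicamycin 10 µg/mL and vehicle-only wells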
CHOP UPR activ: activators of apoptotic CHOP UPR arm, primary screen, cell-based, CHO-CHOP luciferase reporter, luminescence, uHTS; activation, % at 10 µM; UPR activation; percent of tunicamycin response over DMSO baseline; 0.34% of 330,000 active;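 active = at 10 µM dose, activation of 40% or more, normalized to positive control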;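 also: 100% = tunicamycin at 10 µg/mL and 0% = DMSO alone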
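Test system: CHO-CHOP cells, stable luciferase reporter of PERK-eIF2a-CHOP signalling | Quantity: 500 CHO-CHOP cells per well | Buffer or medium: F12 plus 10% serum | Compound dosing: 10 µM single point, 0.5% DMSO | Schedule: 6 h compound treatment, 37 °C | Signal: Luciferase luminescence | Control set: Tunicamycin high control, DMSO low control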
CHOP UPR conf: activators of apoptotic CHOP UPR arm, confirmation, cell-based, CHO-CHOP luciferase reporter, single concentration; CHO-CHOP cells, CHOP-luciferase reporter luminescence; percent of tunicamycin response, DMSO as zero; activation, % at 10 µM; shares compounds with CHOP UPR activ; 64% of 1,000 active; in the data active = activation above about 33%;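 also: 0% = DMSO wells and 100% = tunicamycin 10 µg/mL wells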
The depositor's hits bear a star; . = not tested or not shown.

SMILES | CRFBP-R2 block | Jurkat NFkB inh | 697 NFkB inh | UPR XBP1 act | CHOP UPR activ | CHOP UPR conf
CN(Cc1ccc(F)cc1)C(=O)c1cc(S(=O)(=O)N2CCCCC2)ccc1N1CCOCC1 | 6.2 | 2.5 | 26.0 | -2.9 | 0.5 | .
CC1CCN(C(=S)SCc2nc(N)nc(Nc3ccccc3)n2)CC1 | -16.8 | -0.7 | -16.7 | 2.1 | 1.2 | .
COc1cccc(C(=O)Nc2ccc3c(c2)CCCN3C(=O)c2cccs2)c1OC | 8.6 | -9.3 | -45.1 | -1.6 | 3.3 | .
CC(C)c1nnc(NC(=O)c2nc(S(=O)(=O)Cc3ccccc3)ncc2Cl)s1 | 19.8 | -0.3 | -66.4 | -8.6 | 61.7* | 7.9
c1ccc(Nc2nc(N3CCCC3)nc(N3CCOCC3)n2)cc1 | -1.2 | 4.7 | 17.2 | 1.8 | -2.7 | .
CCn1c(SCC(=O)N(C)c2c(N)n(Cc3ccccc3)c(=O)[nH]c2=O)nc2ccccc21 | -0.5 | 8.1 | -3.3 | 0.7 | 1.3 | .
COC(=O)c1cc(=O)n(Cc2ccco2)c(=Nc2ccc(F)c(Cl)c2)s1 | 37.5 | 3.1 | 13.2 | 6.6 | 54.6* | 54.0*
O=[N+]([O-])c1cc(-c2cccnc2)n[nH]1 | 6.3 | . | . | . | . | .
O=C1N[C@H]2CC=C[C@H]2Nc2ccccc21 | -10.2 | . | 0.9 | -0.9 | -2.2 | .
Oc1ccc(-c2onc(C(F)(F)F)c2-c2cscn2)c(O)c1 | 21.8 | 0.2 | -12.5 | -2.9 | 0.3 | .
O=C(CCNC(=O)OCC1c2ccccc2-c2ccccc21)NOCc1ccccc1 | 0.7 | . | 9.6 | -0.2 | 3.2 | .
COc1ccc(OC)c2sc(N(CCN(C)C)C(=O)/C=C/c3cccs3)nc12 | 10.0 | 8.8 | -29.4 | 6.6 | 67.2* | 11.2
CC1(C)CC2CC(C)(CN2S(=O)(=O)c2ccc(C(=O)Nc3cc(S(=O)(=O)N4CCOCC4)ccc3Cl)cc2)C1 (centres undefined) | -48.4 | 29.7 | -56.5 | -0.5 | -1.6 | .
CC(NC(=O)c1cc(S(=O)(=O)N2CCCC2)ccc1Cl)c1ccccn1 (centres undefined) | -4.2 | -16.4 | -7.9 | -2.1 | -1.0 | .
Cc1ccc(CN(C(=O)c2csnn2)C(C(=O)NC2CCCC2)c2cccnc2)cc1 (centres undefined) | -0.6 | 3.2 | 7.6 | -0.9 | 2.1 | .
COc1cc2ccccc2cc1C(=O)N1CC(C)CC(C)C1 (centres undefined) | 3.9 | 12.2 | 16.8 | -1.5 | -1.3 | .
Cc1cc(-c2nnc(SCC(=O)Nc3c(C)cccc3C)n2N)n[nH]1 | 1.2 | 2.5 | 6.0 | 0.7 | 0.1 | .
O=C(Nc1ccc([N+](=O)[O-])cn1)c1cccnc1 | 6.1 | 12.8 | 1.4 | -0.9 | 0.3 | .
O=C1NCCCCC1NS(=O)(=O)c1ccccc1 (centres undefined) | -1.5 | -4.4 | -20.7 | 2.4 | -0.2 | .
O=C(CN1CCOCC1)NNC(=O)c1ccc(Cl)cc1 | 6.6 | -11.2 | 7.8 | 0.4 | 2.0 | .
Cc1ccc(/C=C/C(=O)N2CC(C)CC(C)C2)o1 (centres undefined) | 1.9 | 7.1 | -9.9 | 0.4 | 68.5* | 2.3
CN1CCN(c2ccc(NC(=O)c3ccc([N+](=O)[O-])o3)cc2Cl)CC1 | -5.7 | 25.3 | -9.8 | 0.3 | 98.7* | 59.5*
CN(C)C(=S)N=Nc1[nH]c2ccccc2c1O | 3.7 | -54.4 | -61.2 | 7.0 | 465.7* | 341.1*
Cc1ccc(S(=O)(=O)NCC(=O)OCC(=O)NCc2cccs2)cc1 | 10.2 | -8.9 | 11.6 | -1.9 | -0.3 | .
Cc1nn(CC2CC2)c(=O)n1-c1ccccc1 | -0.9 | 12.3 | 22.3 | 1.1 | 47.7* | -1.1
SMILES | CRFBP-R2 block | Jurkat NFkB inh | 697 NFkB inh | UPR XBP1 act | CHOP UPR activ | CHOP UPR conf
O=C(CCl)Nc1ccc(-c2ccccc2)cc1 | -7.5 | -1.7 | -3.8 | 2.1 | 42.8* | 47.3*
NC(=O)c1ccccc1NS(=O)(=O)c1ccc2c(c1)OCCO2 | -5.2 | -4.8 | -8.8 | 1.5 | -3.3 | .
CN(c1ccccc1)S(=O)(=O)c1ccc(NC(=O)c2ccccc2)cc1 | -16.2 | -5.5 | 0.2 | -2.7 | -1.9 | .
Cc1ccccc1Oc1nc(-c2ccccn2)nc2ccccc12 | -4.6 | 3.6 | -4.0 | 18.2 | 48.6* | 8.1
CCOC(=O)CCS(=O)(=O)c1nc(-c2ccccc2)cc(C(F)(F)F)n1 | -5.4 | 34.2 | -140.1 | -10.8 | 72.8* | -8.8
Cc1cc(C)c(C(CC(=O)c2cccs2)C(C#N)C#N)c(C)c1 (centres undefined) | -32.5 | -65.3 | -33.1 | -0.6 | 46.9* | 95.2*
COCc1ccc(O)c2ncccc12 | -0.4 | 25.1 | 4.5 | 36.8* | 42.8* | 73.2*
Cc1ccc2c(c1)c(N=Nc1ccc([N+](=O)[O-])cc1)c(O)n2C | -2.0 | 10.5 | 13.5 | 98.9* | 72.9* | 3.5
COc1ccc2[nH]cc(C(=O)CCl)c2c1 | 12.2 | 20.9 | -138.4 | -6.5 | 101.8* | 39.0*
C[C@@H](NC(=O)c1coc(=O)c(Br)c1)c1ccccc1 | 10.3 | -7.0 | -5.4 | -9.4 | 115.1* | 96.8*
CC1=C/C(=N\OC(=O)/C=C/c2ccccc2)C(C)=CC1=O | -7.8 | -7.3 | -13.3 | -4.6 | 106.6* | 41.4*
CC(=O)Nc1ccc(NC(=O)Cc2ccc(-c3ccccc3)cc2)cc1 | 0.1 | -3.7 | -11.6 | -1.6 | 0.0 | .
COc1cc(CNCCO)cc(Br)c1OCc1ccccc1Cl | -10.0 | 11.8 | 7.6 | 3.1 | -0.4 | .
COc1ccc(CCNC(=O)c2cc(=O)n(C)c(=O)n2C)cc1OC | 8.5 | 8.5 | 11.9 | 0.4 | 0.7 | .
Cc1cn2nc(N)c3ccccc3c2n1 | -2.7 | -0.1 | -5.0 | -2.0 | 41.1* | -0.7
Cc1cc(N2CCC(C)CC2)nc(-n2nc(C)cc2C)n1 | 18.0 | 3.8 | 5.2 | 3.0 | 86.5* | 13.8
Oc1ccc(-c2csc(-c3ccccc3)n2)cc1O | -19.1 | 13.8 | -158.8 | 13.2 | 143.5* | 52.5*
CCOC(=O)C(=Cc1ccc(OCc2ccc([N+](=O)[O-])cc2)c(OC)c1)C(=O)OCC | 4.2 | -79.9 | 26.4 | 5.3 | 219.4* | 247.0*
CCCOc1cccc(C(=O)Nc2ccc3c(c2)OCCO3)c1 | -8.0 | -135.6 | -106.4 | -7.9 | -0.5 | .
CCOC(=O)c1ccc(NC2=CC(=O)C(=O)c3ccccc32)cc1 | 4.5 | 3.0 | -8.9 | 9.2 | 65.0* | 8.6
CC1(c2ccccc2)NC(=O)N(CC(=O)N2CCN(S(=O)(=O)c3cccc([N+](=O)[O-])c3)CC2)C1=O (centres undefined) | -3.3 | 0.5 | 3.0 | -0.1 | 0.8 | .
